# According to publication PMC6339461 (Bioorganic & medicinal chemistry letters, 2018):
# “Also recorded” adds a separate entry of the source.
# Assays:
# [1] = parallel artificial membrane permeability assay; type: in vitro ADME; details: for permeability, result in words: PAMPA
# HeLa = test: cytotoxicity in HeLa cells; type: cell-based; details: concentrations up to 100 μM
# HepG2 = test: cytotoxicity in HepG2 cells; type: cell-based; details: concentrations up to 100 μM
# [2] = solubility in DMSO and buffer; type: physicochemical; details: in both DMSO and buffer; compared with hit 7a
# TDP2 = biological target: T1, TDP2 (Danio rerio, UniProt Q5XJA0); test: fluorescence-based biochemical assay measuring the catalytic activity of TDP2
# T1 sequence (Q5XJA0 121-369): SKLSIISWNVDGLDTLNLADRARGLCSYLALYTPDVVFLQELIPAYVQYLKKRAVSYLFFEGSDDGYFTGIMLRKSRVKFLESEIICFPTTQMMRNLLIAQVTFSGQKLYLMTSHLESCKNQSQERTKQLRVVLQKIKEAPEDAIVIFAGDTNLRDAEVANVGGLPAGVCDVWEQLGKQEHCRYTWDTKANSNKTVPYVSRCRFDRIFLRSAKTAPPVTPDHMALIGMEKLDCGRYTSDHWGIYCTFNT
# Outline: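 TDP2 catalytic activity measured with a fluorescence read-out. IC50 values are the mean of three independent experiments, each run in triplicate.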
SMILES,"permeability, result in words [1]","cytotoxicity in HeLa, result in words (HeLa)","cytotoxicity in HepG2, result in words (HepG2)",further results
O=C(Nc1nc2cc(-c3cccnc3)ccn2n1)c1cccc(Cl)c1 [Compound 17z],good cellular permeability; also recorded: excellent cell permeability,no cytotoxicity,no cytotoxicity,fold increase in permeability versus 17e ([1]; relative to 17e): 7 fold
O=C(Nc1nc2cc(-c3ccccc3)ccn2n1)c1cccc(Cl)c1 [Compound 17e],borderline Pe value; also recorded: good cellular permeability,no cytotoxicity,no cytotoxicity,"Pe value, times higher than that of 1 ([1]; relative to 1): about 10 times; permeability in PAMPA, fold higher than the hit compound ([1]; relative to hit compound): 6 fold"
O=C(Nc1nc2cc(-c3ccccc3)ccn2n1)c1cccc([N+](=O)[O-])c1 [Compound 17a],,,,"solubility profile, result in words [2]: better solubility profile"
O=C(Nc1nc2cc(-c3ccccc3)ccn2n1)c1ccc(F)cc1Cl [Compound 17o],,,,"TDP2 inhibition, result in words (TDP2): further reduced activity"
